Where a name gives a salt, the structure may show the parent alone. Active and inactive are the calls of the source. No cut-off for these calls is given here.
Columns and labels:
[1] = tested on: K562/A02; experiment: Cytotoxicity against human K562/A02 cells assessed as reduction in cell viability after 72 hrs by MTS assay; assay type: cell-based; settings: K562/A02, 72 h
How it was run: (§1)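 Cells (1×10^4/well) in RPMI-1640 grown 24 h, then exposed to a range of concentrations for 72 h at 37 °C, 5% CO₂. MTS added for a further 3 h at 37 °C; absorbance read at 490 nm. IC50 from dose-response curves; means of triplicate experiments.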

[2] = tested on: K562; experiment: Cytotoxicity against human K562 cells assessed as reduction in cell viability after 72 hrs by MTS assay; assay type: cell-based; settings: K562, 72 h; how it was run: as §1
[3] = tested on: K562/A02; experiment: Inhibition of P-gp mediated efflux in human K562/A02 cells assessed as increase in intracellular Rh123 accumulation after 1 hr by flow cytometric analysis; assay type: cell-based
How it was run: (§2)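 1×10^6 K562 or K562/A02 cells preincubated 1 h at 37 °C with compound (10 μM single dose; dose-response at 10, 3.3 and 0.3 μM), verapamil or 0.1% DMSO vehicle, then 0.5 μM Rh123 for 30 min. Stopped and washed three times with ice-cold PBS; flow cytometry. Fold change = fluorescence over vehicle; mean ± S.D., three independent experiments.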

[4] = tested on: K562; experiment: Effect on intracellular Rh123 accumulation in human K562 cells at 0.3 to 10 uM after 1 hr by flow cytometric analysis; assay type: functional, cell-based; how it was run: as §2
[5] = tested on: K562/A02; experiment: Inhibition of P-gp-mediated drug resistance in human K562/A02 cells assessed as reduction in adriamycin IC50 at 2 uM after 72 hrs by MTS assay relative to adriamycin alone; assay type: cell-based
How it was run: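 K562/A02 cells exposed to adriamycin with or without 2.0 μM modulator; verapamil 2.0 μM as reference. Viability by MTS after 72 h at 37 °C (absorbance 490 nm), adriamycin IC50 from dose-response curves. Reversal fold = adriamycin IC50 alone / adriamycin IC50 with modulator.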

[6] = tested on: K562/A02; experiment: Effect on P-gp mRNA expression in human K562/A02 cells at 2 uM after 48 hrs by RT-PCR analysis; assay type: functional, cell-based
[7] = tested on: K562/A02; experiment: Effect on P-gp protein expression in human K562/A02 cells at 2 uM after 48 hrs by Western blot analysis; assay type: functional, cell-based
[8] = tested on: MDA-MB-231; experiment: Antimigratory activity against human MDA-MB-231 cells assessed as reduction in wound healing after 24 hrs by inverted microscopic analysis; assay type: functional, cell-based
How it was run: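 Confluent MDA-MB-231 monolayer scratched with 200 μL pipette tip, washed twice with PBS, then exposed to 5, 15 or 45 μM in DMEM with 10% FBS. Wound photographed by inverted microscope at 0 and 24 h. Relative migration = migration distance of treated cells divided by that of control.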

[9] = tested on: MDA-MB-231; experiment: Antimigratory activity against human MDA-MB-231 cells assessed as delay in cell migration at 5 to 45 uM after 4 hrs by crystal violet staining-based chamber migration assay relative to control; assay type: functional
How it was run: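 MDA-MB-231 cells pretreated 24 h with 5, 15 or 45 μM, suspended in serum-free medium and placed in upper transwell compartment; lower compartment medium with 10% FBS. After 4 h non-migrated cells swabbed off; migrated cells fixed in methanol, stained with 0.5% crystal violet, counted manually in three random fields. Migrated cells expressed as % of control.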

[10] = tested on: MDA-MB-231; experiment: Antimigratory activity against human MDA-MB-231 cells assessed as reduction in cell invasion at 5 to 45 uM after 24 hrs by crystal violet staining-based matrigel assay; assay type: functional
How it was run: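 MDA-MB-231 cells pretreated 24 h with 5, 15 or 45 μM, seeded in serum-free medium into transwell chambers precoated with matrigel (40 μg/100 μL/chamber, 37°C, 1 h); lower compartment medium with 10% FBS. Incubation 24 h, then invaded cells stained with crystal violet and counted in three random fields; expressed as % of control.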

[11] = molecular target: 72 kDa type IV collagenase (Homo sapiens) (UniProt P08253); experiment: Inhibition of MMP2 activity in human MDA-MB-231 cells after 24 hrs by gelatin zymography assay; assay type: cell-based
[12] = tested on: MDA-MB-231; experiment: Inhibition of MMP2 expression in human MDA-MB-231 cells after 24 hrs by Western blot analysis; assay type: functional, cell-based
How it was run: (§3)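 MDA-MB-231 cells exposed to 5, 15 or 45 μM for 24 h, then lysed; immunoblotted with antibodies against MMP-2 and MMP-9; detection with BCIP/NBT alkaline phosphatase substrate for 15 min.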

[13] = tested on: MDA-MB-231; experiment: Inhibition of MMP9 expression in human MDA-MB-231 cells after 24 hrs by Western blot analysis; assay type: functional, cell-based; how it was run: as §3
[14] = tested on: MDA-MB-231; experiment: Antiproliferative activity against human MDA-MB-231 cells after 72 hrs by MTT assay; assay type: cell-based; settings: MDA-MB-231, 72 h
[15] = molecular target: Matrix metalloproteinase-9 (Homo sapiens) (UniProt P14780); experiment: Inhibition of MMP9 activity in human MDA-MB-231 cells after 24 hrs by gelatin zymography assay
[16] = molecular target: 72 kDa type IV collagenase (Homo sapiens) (UniProt P08253); experiment: Residual MMP2 activity in human MDA-MB-231 cells at 5 uM after 24 hrs by gelatin zymography assay relative to control
[17] = tested on: MMP-9 (92 kDa type IV collagenase, Homo sapiens); experiment: Inhibition of MMP9 activity in human MDA-MB-231 cells at 5 uM after 24 hrs by gelatin zymography assay relative to control; values are per cent of control
[18] = Selectivity ratio of IC50 for human K562/A02 cells to IC50 for human K562 cells; assay type: ADME; settings: K562/A02 cells and K562 cells, read-out: Ratio IC50

Chain of 72 kDa type IV collagenase (Homo sapiens) (P08253 110-660 limits assumed): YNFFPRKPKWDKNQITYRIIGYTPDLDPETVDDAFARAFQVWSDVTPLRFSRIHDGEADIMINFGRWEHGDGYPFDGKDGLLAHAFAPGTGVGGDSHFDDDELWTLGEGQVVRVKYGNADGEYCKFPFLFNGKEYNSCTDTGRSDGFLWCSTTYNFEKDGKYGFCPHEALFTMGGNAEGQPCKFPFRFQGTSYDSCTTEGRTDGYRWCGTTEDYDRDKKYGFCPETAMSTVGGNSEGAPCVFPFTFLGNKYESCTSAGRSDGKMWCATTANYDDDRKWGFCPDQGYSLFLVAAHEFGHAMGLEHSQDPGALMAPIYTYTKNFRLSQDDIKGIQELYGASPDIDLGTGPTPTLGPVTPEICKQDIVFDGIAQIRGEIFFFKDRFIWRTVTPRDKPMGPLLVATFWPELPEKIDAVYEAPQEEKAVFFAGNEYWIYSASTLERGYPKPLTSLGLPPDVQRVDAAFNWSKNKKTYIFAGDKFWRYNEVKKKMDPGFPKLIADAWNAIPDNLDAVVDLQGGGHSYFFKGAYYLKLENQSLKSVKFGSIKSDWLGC
Chain of Matrix metalloproteinase-9 (Homo sapiens) (P14780 whole entry): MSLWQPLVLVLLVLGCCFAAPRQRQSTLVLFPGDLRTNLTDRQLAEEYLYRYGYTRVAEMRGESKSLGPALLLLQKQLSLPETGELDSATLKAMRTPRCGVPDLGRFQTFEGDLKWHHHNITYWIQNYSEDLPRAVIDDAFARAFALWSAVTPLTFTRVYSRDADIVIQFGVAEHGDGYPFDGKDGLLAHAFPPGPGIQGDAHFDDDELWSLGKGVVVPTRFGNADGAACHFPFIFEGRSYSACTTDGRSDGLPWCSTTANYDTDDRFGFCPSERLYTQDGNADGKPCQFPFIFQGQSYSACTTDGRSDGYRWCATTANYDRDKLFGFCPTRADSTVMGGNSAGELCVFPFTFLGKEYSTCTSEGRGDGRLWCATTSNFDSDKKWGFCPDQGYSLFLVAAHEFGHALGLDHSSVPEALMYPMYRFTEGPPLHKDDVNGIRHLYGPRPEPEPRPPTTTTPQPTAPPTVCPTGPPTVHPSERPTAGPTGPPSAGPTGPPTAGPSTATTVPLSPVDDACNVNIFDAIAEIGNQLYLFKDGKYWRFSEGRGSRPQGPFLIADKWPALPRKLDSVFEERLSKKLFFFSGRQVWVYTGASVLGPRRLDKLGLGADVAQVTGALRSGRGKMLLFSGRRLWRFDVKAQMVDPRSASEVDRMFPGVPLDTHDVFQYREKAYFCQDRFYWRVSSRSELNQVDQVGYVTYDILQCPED

Q: With `COc1ccccc1NC(=O)CCN1Cc2cc(OC)c3c(c2-c2c(cc(OC)c4c2OCO4)C1)OCO3` as the molecule, how does the IC50 [1] read?
A: Its IC50 is 72.9 µM.

Q: And the IC50 [2]?
A: Its IC50 is 23.1 µM.

Q: With `COc1cc(C(=O)NCCN2Cc3cc(OC)c4c(c3-c3c(cc(OC)c5c3OCO5)C2)OCO4)cc(OC)c1OC` as the molecule, how does the inhibition [3] read?
A: Its inhibition is “Dose-dependent effect”.

Q: And the inhibition [4]?
A: Its inhibition is “inactive”.

Q: And the IC50 [1]?
A: The IC50 was 47.2 µM.

Q: And the IC50 [2]?
A: Its IC50 is 16.9 µM.

Q: And the fold change (FC) [5]?
A: Its fold change (FC) is 3.82.

Q: And the Activity [6]?
A: The Activity was “inactive”.

Q: And the Activity [7]?
A: Its Activity is “inactive”.

Q: What about the Activity [8] of the same molecule?
A: The Activity was “Active”.

Q: And the Activity [9]?
A: The Activity was 65.7%.

Q: And the Activity [10]?
A: Its Activity is “Active”.

Q: What about the inhibition [11] of the same molecule?
A: Its inhibition is “Dose-dependent effect”.

Q: And the inhibition [12]?
A: Its inhibition is “Dose-dependent effect”.

Q: And the inhibition [13]?
A: The inhibition was “Dose-dependent effect”.

Q: What about the IC50 [14] of the same molecule?
A: The IC50 was 85.8 µM.

Q: And the inhibition [15]?
A: The inhibition was “Dose-dependent effect”.

Q: What about the residual activity [16] of the same molecule?
A: Its residual activity is 59.1%.

Q: What about the residual activity [17] of the same molecule?
A: Its residual activity is 58.2%.

Q: What does the source list for `COc1ccc(NC(=O)CCN2Cc3cc(OC)c4c(c3-c3c(cc(OC)c5c3OCO5)C2)OCO4)cc1OC`?
A: inhibition [3]: Dose-dependent effect; inhibition [4]: inactive; IC50 [1]: 69.9 µM; IC50 [2]: 34.8 µM; fold change (FC) [5]: 5.76; Activity [6]: inactive; Activity [7]: inactive; Activity [8]: Active; Activity [9]: 54.8%; Activity [10]: Active; inhibition [11]: Dose-dependent effect; inhibition [12]: Dose-dependent effect; inhibition [13]: Dose-dependent effect; IC50 [14]: 80.5 µM; inhibition [15]: Dose-dependent effect; residual activity [16]: 52.8%; residual activity [17]: 52.6%

Q: With `COc1cc2c(c3c1OCO3)-c1c(cc(OC)c3c1OCO3)CN(CCNC(=O)c1ccc(C)cc1)C2` as the molecule, how does the IC50 [1] read?
A: Its IC50 is 28.2 µM.

Q: What about the IC50 [2] of the same molecule?
A: The IC50 was 14.4 µM.

Q: For `COc1ccc(C(=O)NCCN2Cc3cc(OC)c4c(c3-c3c(cc(OC)c5c3OCO5)C2)OCO4)cc1OC`, which inhibition [3] is on record?
A: The inhibition was “Dose-dependent effect”.

Q: What about the inhibition [4] of the same molecule?
A: The inhibition was “inactive”.

Q: What about the IC50 [1] of the same molecule?
A: The IC50 was 65.8 µM.

Q: And the IC50 [2]?
A: The IC50 was 30.5 µM.

Q: Which results are given for `COc1ccccc1C(=O)NCCCCCCN1Cc2cc(OC)c3c(c2-c2c(cc(OC)c4c2OCO4)C1)OCO3`?
A: IC50 [1]: 26.2 µM; IC50 [2]: 11 µM

Q: Which IC50 [1] does the source give for `COc1cc(C(=O)NCCCCCCN2Cc3cc(OC)c4c(c3-c3c(cc(OC)c5c3OCO5)C2)OCO4)cc(OC)c1OC` here?
A: The IC50 was 31.8 µM.

Q: What about the IC50 [2] of the same molecule?
A: The IC50 was 11.8 µM.

Q: For `COc1ccc(C(=O)NCCCCCCN2Cc3cc(OC)c4c(c3-c3c(cc(OC)c5c3OCO5)C2)OCO4)cc1OC`, which IC50 [1] is on record?
A: Its IC50 is 28.3 µM.

Q: What about the IC50 [2] of the same molecule?
A: Its IC50 is 14.1 µM.

Q: Which results are given for `COc1cc2c(c3c1OCO3)-c1c(cc(OC)c3c1OCO3)CN(CCCCCCNC(=O)c1ccc(Cl)c(Cl)c1)C2`?
A: IC50 [1]: 11.5 µM; IC50 [2]: 5.07 µM

Q: What does the source list for `COc1cc2c(c3c1OCO3)-c1c(cc(OC)c3c1OCO3)CN(CCc1ccc3c(c1)OCO3)C2`?
A: IC50 [1]: > 100 µM; IC50 [2]: 51.4 µM; fold change (FC) [5]: 3.99

Q: For `COc1cc2c(c3c1OCO3)-c1c(cc(OC)c3c1OCO3)CN(CCCCCCNC(=O)c1cccs1)C2`, which IC50 [1] is on record?
A: Its IC50 is 29 µM.

Q: And the IC50 [2]?
A: The IC50 was 12.5 µM.

Q: Which results are given for `COc1ccccc1C(=O)NCCN1Cc2cc(OC)c3c(c2-c2c(cc(OC)c4c2OCO4)C1)OCO3`?
A: IC50 [1]: 63.9 µM; IC50 [2]: 15 µM

Q: Which results are given for `COc1cc2c(c3c1OCO3)-c1c(cc(OC)c3c1OCO3)CN(CCCCCCNC(=O)c1ccc(Cl)cc1Cl)C2`?
A: IC50 [1]: 34.5 µM; IC50 [2]: 13.7 µM

Q: For `COc1cc2c(c3c1OCO3)-c1c(cc(OC)c3c1OCO3)CN(CCCCCCNC(=O)c1ccc(C)cc1)C2`, which IC50 [1] is on record?
A: Its IC50 is 23.3 µM.

Q: What about the IC50 [2] of the same molecule?
A: The IC50 was 8.18 µM.

Q: What does the source list for `COc1cccc2c1C(=O)c1c(O)c3c(c(O)c1C2=O)C[C@@](O)(C(=O)CO)C[C@@H]3O[C@H]1C[C@H](N)[C@H](O)[C@H](C)O1` [DOXORUBICIN HYDROCHLORIDE]?
A: IC50 [1]: 25 µM; IC50 [2]: 0.39 µM; selectivity ratio [18]: 64

Q: With `COc1cc2c(c3c1OCO3)-c1c(cc(OC)c3c1OCO3)CN(CCCCCCNC(=O)c1ccc(Cl)cc1)C2` as the molecule, how does the IC50 [1] read?
A: Its IC50 is 18.4 µM.

Q: What about the IC50 [2] of the same molecule?
A: Its IC50 is 5.85 µM.

Q: With `COc1ccc(NC(=O)CCN2Cc3cc(OC)c4c(c3-c3c(cc(OC)c5c3OCO5)C2)OCO4)cc1` as the molecule, how does the IC50 [1] read?
A: Its IC50 is 43.2 µM.

Q: What about the IC50 [2] of the same molecule?
A: Its IC50 is 29.8 µM.
